From ChEMBL document CHEMBL4376862, “Synthesis and evaluation of novel chlorophyll a derivatives as potent photosensitizers for photodynamic therapy” (Eur J Med Chem, 2020)
pIC50: −log10 of the molar value. Activity calls are given as the source filed them. The calls are words filed in the database; no cut-off is given here.

Assays:
[1] = Induction of ROS generation in DMF solution assessed as slope of the photodegradation rate of DPBF at 2 uM followed by irradiation measured every 10 secs by spectrophotometric analysis; type: functional
[2] = Dark toxicity in human A549 cells assessed as reduction in cell viability incubated under dark for 24 hrs measured after 48 hrs by MTT assay; type: cell-based; conditions: read-out: TC50
Method in brief: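 A549 cells seeded at 5×10^4 cells/100 µL per well for 24 h, treated in the dark with […] (so in the source) for 24 h; MTT added 4 h, absorbance 570 nm, 48 h later; viability as OD treated/OD control; triplicate, mean ± SD.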

A549 [3] = assay: Phototoxicity against human A549 cells assessed as reduction in cell proliferation irradiated with 1 J/cm2 of 650 nanometer laser light preincubated for 24 hrs measured after 48 hrs by MTT assay; type: functional, cell-based; conditions: A549, light or radiation study
Method in brief: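 A549 cells seeded 5×10^4 cells/100 µL per well, given […] for 24 h, then 650 nm semiconductor laser at 1 J/cm2 (25 mW/cm2, 40 s); MTT 4 h, absorbance 570 nm; viability vs control; triplicate, mean ± SD.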

[4] = Drug uptake in human A549 cells incubated upto 24 hrs by fluorescence spectrophotometer analysis; type: ADME, cell-based; conditions: a549, 24 h
Method in brief: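 A549 cells (F-12K, 10% FBS, 37 °C, 5% CO2) grown in 24 wells and exposed to photosensitizer for 0.5, 1, 2, 4, 8, 12 or 24 h; cells harvested by digestion, fluorescence read on a spectrophotometer.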

[5] = Octanol/water partition coefficient, logP of compound by shake flask method; type: physicochemical
Method in brief: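 Shake-flask method: equilibrium concentrations in octanol and water measured by UV-vis absorbance; log P taken as log of octanol/water concentration ratio (mg/L).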

[6] = Absorption property of compound in DMSO assessed as strong absorption wavelength at 1 x 10^-3 M by UV-spectra analysis; type: physicochemical; conditions: 1000 µM
Method in brief: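 Stocks 1 mM in DMSO; spectra run over […] range (units as printed), 300–800 nm in 1 nm steps, room temperature, quartz cuvettes, UV-vis spectrophotometer.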

[7] = Therapeutic index, ratio of TC50 for human A549 cells under dark to IC50 for human A549 cells irradiated with 1 J/cm2 of 650 nanometer laser light; type: toxicity, cell-based; conditions: read-out: TI
Method in brief: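 A549 cells (F-12K, 10% FBS, 37 °C, 5% CO2) seeded 24 h, then exposed to 0–10 photosensitizer for 24 h. Dark arm: MTT 48 h later. Light arm: 650 nm laser, 1 J/cm2 (25 mW/cm2, 40 s), then MTT. A570 viability relative to control, triplicate. Ratio = dark TC50 / irradiated IC50.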

[8] = Emission property of a compound in DMSO assessed as red shift at 5 uM on excitation with light at 410 to 415 nm by 3D fluorescence spectra analysis; type: physicochemical
Method in brief: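 Stock 1 mM in DMSO, measured at […] (so in the source); excitation scanned 350–640 nm, emission 600–750 nm, 1 nm steps, room temperature, quartz cuvettes; 3D fluorescence matrix spectra recorded.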

A549 [9] = assay: Photodynamic antitumor activity against human A549 cells xenografted in BALB/c nude mouse assessed as decrease in tumor weight at 0.3 mg/kg, iv followed by laser light irradiation at 120 J/cm2 measured after 14 days; type: functional
Method in brief: (§1)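 Male BALB/c nude mice (5–6 weeks, 14–16 g) given 2×10^6 A549 cells s.c. in 0.2 mL PBS; at 6–7 mm tumors randomized into ten groups; drug via tail vein, 650 nm diode laser 120 J/cm2 at 180 mW/cm2 24 h later; caliper volume a×b²/2, followed 14 days.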

[10] = Induction of ROS generation in DMF solution assessed as ROS quantum yield at 2 uM followed by irradiation measured every 10 secs by spectrophotometric analysis; type: functional
Mus musculus [11] = assay: Phototoxicity in ICR mouse assessed as ear weight at 0.45 mg/kg, iv followed by 10 mW/cm2 light irradiation for 10 mins at 3 days after drug challenge measured after 1 day of light irradiation (reference value: 12.8 +/- 1.5 mg); type: organism-based; conditions: in vivo
A549 [12] = assay: Photodynamic antitumor activity against human A549 cells xenografted in BALB/c nude mouse assessed as reduction in tumor volume at 0.3 mg/kg, iv incubated for 24 hrs followed by laser light irradiation at 120 J/cm2 measured up to 14 days; type: functional, organism-based; method in brief: as §1
Mus musculus [13] = assay: Phototoxicity in ICR mouse assessed as change in auricles 0.45 mg/kg, iv in presence of 10 mW/cm2 light irradiation for 10 mins upto 7 days measured after 1day of light irradiation by H and E staining based microscopic analysis; type: organism-based; conditions: in vivo
Cavia porcellus [14] = assay: Phototoxicity in guinea pig assessed as change in back skin weight 4.5 mg/kg, iv followed by 10 mW/cm2 light irradiation for 10 mins measured after 1day of light irradiation (reference value: 72.4 +/- 3.1 mg); type: organism-based; conditions: in vivo, 24 h
Mus musculus [15] = assay: Phototoxicity in ICR mouse assessed as change in skin of the backs 0.45 mg/kg, iv in presence of 10 mW/cm2 light irradiation for 10 mins upto 7 days measured after 1 day of light irradiation by H and E staining based microscopic analysis; type: organism-based; conditions: in vivo
Cavia porcellus [16] = assay: Phototoxicity in guinea pig assessed as change in left ear weight 4.5 mg/kg, iv followed by 10 mW/cm2 light irradiation for 10 mins measured after 1 day of light irradiation (reference value: 39.2 +/- 1.8 mg); type: organism-based; conditions: in vivo
Cavia porcellus [17] = assay: Phototoxicity in guinea pig assessed as change in back skin at 4.5 mg/kg, iv in presence of 10 mW/cm2 light irradiation for 10 mins measured after 1day of light irradiation by H and E staining based microscopic analysis; type: organism-based; conditions: in vivo
Mus musculus [18] = assay: Phototoxicity in ICR mouse assessed as ear weight at 0.45 mg/kg, iv followed by 10 mW/cm2 light irradiation for 10 mins at 7 days after drug challenge measured after 1 day of light irradiation (13.2 +/- 1.6 mg); type: organism-based; conditions: in vivo
A549 [19] = assay: Photodynamic antitumor activity against human A549 cells xenografted in BALB/c nude mouse assessed as increase in tumor tissue damage at 0.3 mg/kg, iv incubated for 24 hrs followed by laser light irradiation at 120 J/cm2 measured up to 14 days; type: functional, organism-based; method in brief: as §1
A549 [20] = assay: Photodynamic antitumor activity against human A549 cells xenografted in BALB/c nude mouse assessed as survival time at 0.3 mg/kg, iv incubated for 24 hrs followed by laser light irradiation at 120 J/cm2 measured up to 70 days; type: functional, organism-based
Method in brief: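 Nude mice bearing A549 xenografts, 0.3 mg/kg drug i.v. then 650 nm laser 120 J/cm2 at 180 mW/cm2 after 24 h; survival shown as Kaplan-Meier with log-rank test, n = 5.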

Mus musculus [21] = assay: Phototoxicity in ICR mouse assessed as change in exposed neck skin 0.45 mg/kg, iv in presence of 10 mW/cm2 light irradiation for 10 mins upto 7 days measured after 1day of light irradiation by H and E staining based microscopic analysis; type: organism-based; conditions: in vivo
Cavia porcellus [22] = assay: Phototoxicity in guinea pig assessed as change in auricles of left ear at 4.5 mg/kg, iv in presence of 10 mW/cm2 light irradiation for 10 mins measured after 1day of light irradiation by H and E staining based microscopic analysis; type: organism-based; conditions: in vivo
Cavia porcellus [23] = assay: Phototoxicity in guinea pig assessed as change in right ear weight 4.5 mg/kg, iv followed by 10 mW/cm2 light irradiation for 10 mins measured after 1 day of light irradiation (reference value: 40.4 +/- 2.4 mg); type: organism-based; conditions: in vivo
Mus musculus [24] = assay: Phototoxicity in ICR mouse assessed as ear weight at 0.45 mg/kg, iv followed by 10 mW/cm2 light irradiation for 10 mins at 5 days after drug challenge measured after 1 day of light irradiation (reference value: 12.9 +/- 1.4 mg); type: organism-based; conditions: in vivo
Mus musculus [25] = assay: Phototoxicity in ICR mouse assessed as ear weight at 0.45 mg/kg, iv followed by 10 mW/cm2 light irradiation for 10 mins at 1 day after drug challenge measured after 1 day of light irradiation (reference value: 12.6 +/- 1.2 mg); type: organism-based; conditions: in vivo
[26] = Absorption property of compound in DMSO assessed as Q band absorption at 1 x 10^-3 mM by UV-spectra analysis; conditions: 1 µM

| SMILES | K [1] [s⁻¹] | CC50 at 24 h [2] [nM] | pIC50 (A549 [3]) | Drug uptake [4] | logP [5] | Activity [6] | selectivity ratio [7] | Activity [8] [nm] | Activity (A549 [9]) [g] | Ratio [10] | also measured |
| --- | --- | --- | --- | --- | --- | --- | --- | --- | --- | --- | --- |
| CCCCCCOC(C)c1c(C)c2cc3nc(c4c5[nH]c(cc6nc(cc1[nH]2)C(C)=C6CC)c(C)c5C(=O)C4)[C@@H](CCC(=O)NCC(=O)CCC(=O)O)[C@@H]3C (some centres not stated) | 0.0363 | 1010 | 7.10 | Active | 2.67 | 660 to 670 nm | 12.6 | 661 to 669 | 0 | 1.81 | – |
| CCC1=C(C)c2cc3[nH]c(cc4nc(c5c6[nH]c(cc1n2)c(C)c6C(=O)C5)[C@@H](CCC(=O)NCC(=O)CCC(=O)O)[C@@H]4C)c(C)c3C(C)OCCOC (some centres not stated) | 0.0162 | 5650 | 6.12 | Active | 1.82 | 660 to 670 nm | 7.43 | 661 to 669 | 0.2431 | 0.81 | – |
| CCC1=C(C)c2cc3[nH]c(cc4nc(c5c6[nH]c(cc1n2)c(C)c6C(=O)C5)[C@@H](CCC(=O)NCC(=O)CCC(=O)O)[C@@H]4C)c(C)c3C(C)OC (some centres not stated) | 0.0195 | 2680 | 6.23 | Active | 1.91 | 660 to 670 nm | 4.54 | 661 to 669 | 0.1265 | 0.975 | – |
| CCCOC(C)c1c(C)c2cc3nc(c4c5[nH]c(cc6nc(cc1[nH]2)C(C)=C6CC)c(C)c5C(=O)C4)[C@@H](CCC(=O)NCC(=O)CCC(=O)O)[C@@H]3C (some centres not stated) | 0.018 | 2660 | 6.30 | Active | 2.34 | 660 to 670 nm | 5.32 | 661 to 669 | 0.0495 | 0.9 | – |
| CCCCCOC(C)c1c(C)c2cc3nc(c4c5[nH]c(cc6nc(cc1[nH]2)C(C)=C6CC)c(C)c5C(=O)C4)[C@@H](CCC(=O)NCC(=O)CCC(=O)O)[C@@H]3C (some centres not stated) | 0.0353 | 1040 | 7.00 | Active | 2.61 | 660 to 670 nm | 10.4 | 661 to 669 | 0 | 1.76 | – |
| CCCCCCOC(C)c1c(C)c2cc3nc(c4c5[nH]c(cc6nc(cc1[nH]2)C(C)=C6CC)c(C)c5C(=O)C4)[C@@H](CCC(=O)O)[C@@H]3C (some centres not stated) [HPPH] | 0.0357 | 1950 | 6.48 | – | – | – | 5.91 | 661 to 669 | 0.0212 | 1.78 | Activity (Mus musculus [11]): 13.3 mg; Activity (A549 [12]): Active; Activity (Mus musculus [13]): Non-Toxic; Activity (Cavia porcellus [14]): 74.1 mg; Activity (Mus musculus [15]): Non-Toxic; Activity (Cavia porcellus [16]): 42.6 mg; Activity (Cavia porcellus [17]): Non-Toxic; Activity (Mus musculus [18]): 13.2 mg; Activity (A549 [19]): Active; Activity (A549 [20]): Active; Activity (Mus musculus [21]): Non-Toxic; Activity (Cavia porcellus [22]): Non-Toxic; Activity (Cavia porcellus [23]): 42.2 mg; Activity (Mus musculus [24]): 13.1 mg; Activity (Mus musculus [25]): 12.8 mg |
| CCOC(C)c1c(C)c2cc3nc(c4c5[nH]c(cc6nc(cc1[nH]2)C(C)=C6CC)c(C)c5C(=O)C4)[C@@H](CCC(=O)NCC(=O)CCC(=O)O)[C@@H]3C (some centres not stated) | 0.0161 | 3270 | 6.16 | Active | 2.16 | 660 to 670 nm | 4.74 | 661 to 669 | 0.0527 | 0.805 | – |
| C=Cc1c(C)c2cc3nc(c4c5[nH]c(cc6nc(cc1[nH]2)C(C)=C6CC)c(C)c5C(=O)C4)[C@@H](CCC(=O)O)[C@@H]3C [PYROPHEOPHORBIDE A] | 0.0081 | – | – | – | 3.77 | Active | – | 661 to 669 | – | 0.405 | Activity (Mus musculus [11]): 12.7 mg; Activity (Mus musculus [13]): Non-Toxic; Activity (Cavia porcellus [14]): 100.3 mg; Activity (Cavia porcellus [16]): 57.2 mg; Activity (Mus musculus [18]): 13.3 mg; Activity (Mus musculus [21]): Non-Toxic; Activity (Cavia porcellus [23]): 59.2 mg; Activity (Mus musculus [24]): 13.2 mg; Activity (Mus musculus [25]): 13.1 mg |
| CCCOCCOC(C)c1c(C)c2cc3nc(c4c5[nH]c(cc6nc(cc1[nH]2)C(C)=C6CC)c(C)c5C(=O)C4)[C@@H](CCC(=O)NCC(=O)CCC(=O)O)[C@@H]3C (some centres not stated) | 0.0329 | 4000 | 5.93 | Active | 2.22 | 660 to 670 nm | 3.42 | 661 to 669 | 0.1154 | 1.65 | – |
| C=Cc1c(C)c2cc3nc(c4c5[nH]c(cc6nc(cc1[nH]2)C(C)=C6CC)c(C)c5C(=O)C4)[C@@H](CCC(=O)NCC(=O)CCC(=O)O)[C@@H]3C | 0.0251 | 3190 | 5.70 | Active | 2.28 | 660 to 670 nm | 1.59 | 661 to 669 | 0.2826 | 1.25 | Activity [26]: 669 nm |
